Assay results of several laboratories.
Target: Atypical kinase COQ8B, mitochondrial (COQ8B, Homo sapiens, UniProt Q96D53)
Sequence (Q96D53 1-544, as in one of the studies): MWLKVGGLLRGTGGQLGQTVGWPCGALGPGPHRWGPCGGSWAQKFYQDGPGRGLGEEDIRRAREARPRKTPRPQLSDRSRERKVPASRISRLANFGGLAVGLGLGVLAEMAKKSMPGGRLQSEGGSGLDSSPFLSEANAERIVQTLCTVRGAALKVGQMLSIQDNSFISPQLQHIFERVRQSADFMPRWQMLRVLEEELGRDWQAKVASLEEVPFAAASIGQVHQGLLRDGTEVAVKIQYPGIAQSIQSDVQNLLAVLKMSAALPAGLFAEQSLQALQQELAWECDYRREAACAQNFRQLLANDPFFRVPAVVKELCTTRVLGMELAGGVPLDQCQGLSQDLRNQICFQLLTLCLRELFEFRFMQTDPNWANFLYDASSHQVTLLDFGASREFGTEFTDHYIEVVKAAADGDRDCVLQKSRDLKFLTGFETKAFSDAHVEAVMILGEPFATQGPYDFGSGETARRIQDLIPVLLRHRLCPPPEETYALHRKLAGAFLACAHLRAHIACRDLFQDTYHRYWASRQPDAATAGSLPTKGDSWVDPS

COc1ccnn2ncc(-c3ccnc(N(C)C)n3)c12 gave a remaining binding of 96% (binding; 1 µM).
The remaining binding of C=CC(=O)N1CCC(C(=O)NCC(=O)N2CCN(c3nc(-c4cnc(N)nc4C(F)F)nc(N4CCOCC4)n3)CC2)CC1 is reported as 100% (binding, competition with immobilised ligand; 1 µM).
CCN1CCN(Cc2ccc(C(=O)Nc3ccc(C)c(Oc4ccc5c(c4)CC(=O)N5)c3)cc2C(F)(F)F)CC1 gave a remaining binding of 80% (binding, competition with immobilised ligand; 1 µM).
With Nc1ncc2c(n1)-c1c([nH]c3ccc(C#CC4CC4)cc13)CCCC2 the remaining binding was 90% (binding, competition with immobilised ligand; 1 µM).
For CCS(=O)(=O)c1cc2cc(C[C@@](O)(CC(C)(C)c3ccc(F)cc3C(N)=O)C(F)(F)F)[nH]c2cn1, the remaining binding was 100% (cell-free assay, competition with immobilised ligand; 1 µM).
For C[C@@H]1CCN(c2nccc(-c3cnn4ncccc34)n2)C1, the remaining binding was 89% (binding; 1 µM).
For FC(F)(F)Oc1cccc(-c2cnc3ccc(-c4ccncc4)nn23)c1, the remaining binding was 85% (cell-free assay, competition with immobilised ligand; 5 µM).
With O=C(c1ccc(Nc2ncc(Cl)c(-c3ccc(Cl)s3)n2)cc1)N1CCC(N2CCCC2)CC1 the remaining binding was 21% (binding, competition with immobilised ligand; 1 µM).
For CN(C)c1nccc(-c2cnn3ncccc23)n1, the remaining binding was 100% (binding; 1 µM).
With O=C(NCC1CCOCC1)c1n[nH]cc1NC(=O)c1c(F)cccc1F the remaining binding was 85% (binding, competition with immobilised ligand; 1 µM).
Cc1nc(N2CC[C@@H](O)C2)ncc1-c1cc(C(F)(F)F)cc2[nH]ncc12 has a remaining binding of 100% (cell-free assay, competition with immobilised ligand; 1 µM).
For O=C(c1ccc(Nc2nccc(-c3cc4ccccc4s3)n2)cc1)N1CCC(N2CCCC2)CC1, the remaining binding was 90% (binding, competition with immobilised ligand; 1 µM).
With CS(=O)(=O)c1cc(C2(NC(=O)c3cncc4c3cnn4-c3ccc(F)cc3)CC2)ccn1 the remaining binding was 100% (cell-free assay, competition with immobilised ligand; 1 µM).
F[C@@H]1CCN(c2nccc(-c3cnn4ncccc34)n2)C1 gave a remaining binding of 79% (binding; 1 µM).
The remaining binding of C[C@@H]1CN(c2cc(-c3nn(C)c4ccc(OC5(C)CC5)cc34)ncn2)C[C@H](C)O1 is reported as 100% (cell-free assay, competition with immobilised ligand; 1 µM).
The remaining binding of N[C@@H]1CCN(c2nccc(-c3cnn4ncccc34)n2)C1 is reported as 100% (binding; 1 µM).
With CN(C(=O)c1ccccc1)c1cc(N(C)c2ccc3c(c2)CCc2ccc(C(=O)NCCN4CCOCC4)cc2C3=O)ccc1F the remaining binding was 100% (cell-free assay, competition with immobilised ligand; 1 µM).
The remaining binding of Cc1cnc(Nc2ccc(C(=O)N3CCC(N4CCCC4)CC3)cc2)nc1-c1cc2ccccc2s1 is reported as 34% (binding, competition with immobilised ligand; 1 µM).
CCCCN(CCCC)C(=O)CN1C[C@@H](c2cc(OC)c3c(c2)OCO3)[C@H](C(=O)O)[C@H]1CC(C)(C)CCC gave a remaining binding of 80.2% (cell-free assay, competition with immobilised ligand; 1 µM).
CN(C)c1ncc(F)c(-c2cnn3ncccc23)n1 gave a remaining binding of 73% (binding; 1 µM).
The remaining binding of O=C(Nc1ccc(Oc2ccc(F)cc2)cc1)N1CCc2ncccc2[C@H]1c1ccc(F)cc1 is reported as 92% (cell-free assay, competition with immobilised ligand; 1 µM).
For COc1cnc(Nc2cccc(S(N)(=O)=O)c2)nc1N1CCN(c2ccccc2)CC1, the remaining binding was 85% (binding, competition with immobilised ligand; 1 µM).
